Only some compounds are listed: those with a hit (about 1.4% of all), similar ones and a draw of the others.
NR2E3 ag-1: activates human NR2E3 receptor. inhibition of corepressor binding, % at 3.98 µM. CHO-S Gal4-NCOR/VP16-NR2E3 two-hybrid, luciferase. AID 602229. 360,000 compounds, 0.35% hits;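 active means inhibition above the mean of all tested compounds plus 3 SD, cut at about 70% in these data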;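 further: 0% = DMSO with NR2E3 transfected cells and 100% = cells lacking NR2E3 construct; higher means lower luciferase signal from less NR2E3 corepressor binding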
Target sequence (Q9Y5X4 whole entry, looked up, the tested form may be a part): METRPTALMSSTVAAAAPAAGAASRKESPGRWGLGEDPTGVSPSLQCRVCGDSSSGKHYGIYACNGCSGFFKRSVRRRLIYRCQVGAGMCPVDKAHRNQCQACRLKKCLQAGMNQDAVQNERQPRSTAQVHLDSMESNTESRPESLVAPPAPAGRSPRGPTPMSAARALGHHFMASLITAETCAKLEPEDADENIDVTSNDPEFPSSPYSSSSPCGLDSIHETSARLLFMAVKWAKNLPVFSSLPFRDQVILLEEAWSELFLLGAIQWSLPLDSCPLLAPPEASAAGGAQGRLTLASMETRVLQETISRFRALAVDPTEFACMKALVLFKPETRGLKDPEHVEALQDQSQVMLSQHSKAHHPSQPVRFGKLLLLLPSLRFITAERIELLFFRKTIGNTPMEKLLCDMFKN
NR2E3 ag-2: agonists of human nuclear receptor NR2E3; GST-NR2E3/biotin-RetCOR TR-FRET, 1536-well; inhibition of corepressor binding, % at 4.78 µM; 320,000 compounds, 0.12% hits; AID 2300;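 active means percent inhibition above the cutoff of mean plus 3 SD of all tested compounds, set per screening campaign, cut at about 20% in these data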;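 further: 0% = DMSO wells and 100% = biotin wells as full block of FRET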
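system = GST-tagged NR2E3 plus biotinylated RetCOR corepressor | input = 1.35 nM GST-NR2E3 | also added = 7 nM biotin-RetCOR | schedule = 5 h incubation at 4 °C | measured by = TR-FRET with europium anti-GST and streptavidin-D2, 340 nm excitation | read-out = percent loss of FRET ratio relative to control wells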
PG9 binder: binds the HIV-1 gp120 antibody PG9; TR-FRET gp120-PG9 antibody binding; inhibition, % at 6.7 µM; 360,000 compounds, 0.43% hits; AID 624416; in the data active means inhibition above about 8.5%
NR1D1 modulator: modulates human Rev-erb alpha binding to DNA. 370,000 compounds, 0.79% hits. Rev-erbα–FITC-DNA binding, fluorescence polarization, 90 min. activity, % at 10 µM. P20393. AID 1259318;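 active means activity above about 14%, limit read from the data; passing the limit was not always enough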;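 further: 0% = DMSO wells with 35 nM protein and 100% = DMSO wells with 750 nM protein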
NR2E3 ag conf: confirmation of human NR2E3 agonists; inhibition, % at 3.98 µM; shares compounds with NR2E3 ag-1; 2,300 compounds, 51% hits; CHO-S mammalian two-hybrid NR2E3-NCOR, luciferase luminescence;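 active means average inhibition above a cutoff equal to the mean inhibition of all tested compounds plus one SD, cut at about 70% in these data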;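 further: 0% = DMSO in NR2E3 cells and 100% = DMSO in cells lacking NR2E3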
VP16 counter: GAL4-VP16 reporter inhibition in NR2E3 agonist counterscreen; inhibition, % at 3.98 µM; shares compounds with NR2E3 ag-1; 2,300 compounds, 29% hits; CHO-S GAL4-VP16 luciferase reporter, luminescence;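 active means mean inhibition above a cutoff equal to the average over all tested compounds plus one standard deviation, cut at about 70% in these data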;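 further: luciferase from a UAS reporter driven by GAL4-VP16 transactivation; 0% = DMSO with VP16-transfected cells and 100% = DMSO with cells lacking VP16; higher means less reporter light so more repression of VP16 activity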
Active calls of the source: *.

`O=C(C1CC1)N1CCC(c2nc(-c3ccc(S(=O)(=O)NCC4CCCO4)cc3)no2)CC1` (stereo not drawn) gave NR2E3 ag-1 49.7, NR2E3 ag-2 1.1, PG9 binder -0.4, NR1D1 modulator 10.2, NR2E3 ag conf 21.3 and VP16 counter 41.1.
For COCc1[nH]nc2c1C(c1cccc(C(F)(F)F)c1)N(c1ccccc1)C2=O (stereo not drawn) the results were PG9 binder 0.5 and NR1D1 modulator 2.6.
For CN(C)C1C(=O)C(C(=O)NCN2CCCC2)=C(O)C2(O)C(=O)C3=C(O)c4c(O)cccc4C(C)(O)C3CC12 (stereo not drawn) the results were NR1D1 modulator -8.0.
`O=C(NCc1c(F)cccc1F)c1cc(COc2c(F)cccc2F)on1` gave NR2E3 ag-1 88.6*, NR2E3 ag-2 3.0, PG9 binder -2.7, NR1D1 modulator 2.6, NR2E3 ag conf -27.5 and VP16 counter -48.9.
`O=C(CSc1nnc(-c2ccccn2)n1-c1ccccc1)c1ccc(F)cc1` gave NR1D1 modulator 3.2.
`COc1cccc(C(C)(O)c2nc(-c3ccc(N(C)C)cc3)cs2)c1` (stereo not drawn) gave NR2E3 ag-1 72.9*, PG9 binder -0.2, NR1D1 modulator 9.6, NR2E3 ag conf 82.6* and VP16 counter 59.8.
CCCCNC(=O)C[C@H]1C[C@@]2(C(=O)OC)C(=C[C@H](C3CCCC3)O[C@@H]2C)N(Cc2ccc(Cl)cc2Cl)C1=O was read as NR1D1 modulator -2.8.
For Cc1c(NC(=O)C2CCCN(S(=O)(=O)c3ccc(F)cc3)C2)c(=O)n(-c2ccccc2)n1C (stereo not drawn) the results were NR1D1 modulator 4.7.
For COc1cc(/C=C2\COC/C(=C\c3cc(OC)c(OC)c(OC)c3)C2=O)cc(OC)c1OC the results were NR2E3 ag-1 86.5*, PG9 binder -1.6, NR1D1 modulator -7.5, NR2E3 ag conf 100.5* and VP16 counter 82.3*.
Screening CCOC(=O)c1cccc(NC(=O)CN(C)S(=O)(=O)c2cc3ccccc3s2)c1 returned NR1D1 modulator -5.1.
For CC(=NNC(=S)N1CCC1)c1ccccn1 the results were NR2E3 ag-1 75.3*, PG9 binder -3.0, NR1D1 modulator -0.3, NR2E3 ag conf -2.1 and VP16 counter 3.5.
Screening O=C(c1cc2sccc2n1Cc1ccc(F)cc1)N1CCN(c2nc3ccccc3s2)CC1 returned NR2E3 ag-1 73.9*, NR2E3 ag-2 2.0, PG9 binder 2.4, NR1D1 modulator 0.8, NR2E3 ag conf 91.9* and VP16 counter 63.7.
Screening CC(C)(C)c1ccc(C2/C(=C(\O)c3ccc4c(c3)OCCO4)C(=O)C(=O)N2CCCN2CCOCC2)cc1 (stereo not drawn) returned NR2E3 ag-1 -12.6, NR2E3 ag-2 2.4, PG9 binder 0.9 and NR1D1 modulator -5.2.
Screening Cc1cc(N2CCC(C)CC2)nc(-n2nc(C)cc2C)n1 returned NR2E3 ag-1 94.0*, NR2E3 ag-2 2.3, PG9 binder -1.6, NR1D1 modulator 1.4, NR2E3 ag conf -2.2 and VP16 counter 10.8.
`Cc1ccc(S(=O)(=O)Nc2ccc3c(c2)n(C)c(=O)n3C)cc1` gave NR2E3 ag-1 33.0, NR2E3 ag-2 1.2, PG9 binder -1.4 and NR1D1 modulator 1.0.
Screening CC(=O)c1c(C)[nH]c(C(=O)OCC(=O)Nc2ccc(Cl)cc2[N+](=O)[O-])c1C returned NR2E3 ag-1 86.4*, NR2E3 ag-2 -0.9, PG9 binder -1.4, NR1D1 modulator -5.1, NR2E3 ag conf 96.4* and VP16 counter 89.4*.
`Cc1ccc(NC(=O)C2CCN(S(=O)(=O)c3ccc4c(c3)NC(=O)C(C)S4)CC2)cc1C` (stereo not drawn) gave NR2E3 ag-1 74.0*, NR2E3 ag-2 0.1, PG9 binder -1.8, NR1D1 modulator -0.1, NR2E3 ag conf 92.7* and VP16 counter 72.7*.
For N#Cc1c(-c2cccs2)cc(-c2ccccn2)nc1N the results were NR2E3 ag-1 62.2, NR2E3 ag-2 1.8, PG9 binder 0.7, NR1D1 modulator 1.1, NR2E3 ag conf 27.3 and VP16 counter -14.7.
COc1ccc(NC(=O)Cn2cc(C(C)=O)c3ccccc32)cc1 was read as NR2E3 ag-1 49.2, NR2E3 ag-2 -1.2, PG9 binder -1.4, NR1D1 modulator 7.9, NR2E3 ag conf 57.4 and VP16 counter 55.6.
